Ec RNAP inh: Escherichia coli RNA polymerase inhibition; P0A8V2; E. coli RNA polymerase, fluorescence transcription assay; inhibition, %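 (tested at 10 µM)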; 62,000 tested, 0.2% active; AID 559; in the data active = inhibition above about 20%;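 note: 0% = enzyme without compound and 100% = no enzyme blank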
MT1-MMP txn act: activates MT1-MMP transcription | HT1080 MT1-MMP promoter luciferase reporter, luminescence, overnight; hits give high values | 86,000 tested, 0.16% active | activation factor at 10 µM;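 active = activation factor of at least 2 for MT1-MMP transcription at 10 µM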
TNAP act DEA: activates human TNAP at intermediate phosphate acceptor concentration; P05186; activation factor at 20 µM; 64,000 tested, under 10 active; purified TNAP, CDP-star luminescence, 100 mM DEA, 30 min; hits give high values; scale: 0 levamisole-inhibited, 1 vehicle-only enzyme;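 active = activation factor of at least 2 at 20 µM, relative to controls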
Target sequence (P05186 whole entry, looked up): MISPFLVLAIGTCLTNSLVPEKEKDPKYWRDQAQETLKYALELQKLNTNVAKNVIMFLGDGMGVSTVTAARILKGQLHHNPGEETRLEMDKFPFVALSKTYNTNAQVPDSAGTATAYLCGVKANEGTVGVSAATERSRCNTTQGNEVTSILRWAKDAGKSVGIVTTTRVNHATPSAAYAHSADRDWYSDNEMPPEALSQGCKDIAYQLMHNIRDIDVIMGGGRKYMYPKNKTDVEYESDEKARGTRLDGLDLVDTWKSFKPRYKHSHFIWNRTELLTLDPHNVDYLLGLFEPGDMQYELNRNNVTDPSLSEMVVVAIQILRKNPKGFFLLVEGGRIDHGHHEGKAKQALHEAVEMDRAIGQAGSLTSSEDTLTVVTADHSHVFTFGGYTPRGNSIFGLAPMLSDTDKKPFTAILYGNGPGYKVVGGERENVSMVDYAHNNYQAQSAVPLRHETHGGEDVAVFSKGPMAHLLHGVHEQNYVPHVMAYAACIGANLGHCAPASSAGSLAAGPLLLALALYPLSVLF
SF1 activator: SF-1 (human) activation; CHO-K1 Gal4-SF-1 LBD luciferase reporter; % increase over DMSO SF-1-specific signal; 65,000 tested, 1.9% active; Q13285; activation, % at 10 µM;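 active = activation above the mean activation of all tested compounds plus 3 SD, cut at about 50% in these data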
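Test system: CHO-K1 cells with Gal4–hSF-1 LBD chimera plus Gal4-driven luciferase; Input: 4,000 cells/well; Compound: 10 µM only; Times: 20 h compound treatment, 37 °C; Measured by: steady-glow luciferase luminescence, read after 15 min reagent incubation; Measure: percent activation versus DMSO; Control set: DMSO and mock-transfected background; Replicates: one test per compound.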
RORA act: activators of human nuclear receptor RORA; activation, % at 10 µM; P35398; 65,000 tested, 1.5% active; CHO-K1 Gal4-RORA LBD luciferase reporter, luminescence; percent increase over mock-subtracted basal signal;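 active = activation above the mean of all tested compounds plus 3 SD, cut at about 49% in these data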;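 note: 0% = DMSO-treated RORA cells and 100% = added signal equal to DMSO minus mock-transfected cells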
Starred values were filed as active, the others as inactive; . = no result given. This is a sample that favours compounds with a hit; in the whole collection about 2.1% have one here.

SMILES	Ec RNAP inh	MT1-MMP txn act	TNAP act DEA	SF1 activator	RORA act
CCOC(=O)Nc1ccc2c(c1)Nc1ccccc1S2	9	1.1	0.8	1	53*
CC(C)c1cc(C(=O)Nc2ccc3c(c2)OCO3)no1	8	0.9	1	29	20
O=C(Nc1nnc(CCc2ccccc2)s1)c1cccs1	8	1.4	0.9	54*	39
CC(C)CCOC(=O)C1[C@H]2C(=O)N(Cc3cccs3)C[C@]23C=C[C@H]1O3 (stereo partly specified)	-3	1.1	0.9	-7	-36
CCOCCCNc1ccc(-c2ccccc2)nn1	6	1.5	0.9	58*	47
COC(=O)N1CC=CC1(C)C(=O)O (stereo unspecified)	.	1	.	.	.
CCCCOc1ccc(OCCNS(=O)(=O)N(C)C)cc1	6	1.1	0.9	10	2
Cc1ccc(C2NC(=O)c3ccccc3N2)s1 (stereo unspecified)	1	0.6	0.9	89*	77*
CCCCSc1nnc(-c2c[nH]c3ccccc23)n1C	14	1.3	1	57*	32
CC1=CCC(COC(=O)Nc2ccccc2)CC1 (stereo unspecified)	.	1.7	0.9	16	90*
Cn1cccc1C(=O)OCC(=O)Nc1ccc2c(c1)CCC2	1	1.4	1	5	28
O=C(NCc1cccs1)C(Cc1ccccc1)n1cccc1 (stereo unspecified)	23*	1.1	0.8	2	6
O=C(Cn1cnc2ccccc2c1=O)NCc1ccc2c(c1)OCO2	.	1.1	.	.	.
CCOC(=O)CSc1nc(N)c(C#N)c(CC(C)C)c1C#N	5	1.1	0.9	-2	-5
Cc1csc(NC(=O)c2cc3c(s2)-c2ccccc2OC3)n1	1	1.6	0.8	43	63*
CCOCC(=O)Nc1nnc(C2CCCCC2)s1	11	1.4	1	20	50*
Cc1csc(NC(=O)c2cc3c(s2)CCC3)n1	1	0.3	0.9	-12	-4
COC(=O)CC1=C(C(=O)OC)C(c2cccs2)C(C#N)=C(N)O1 (stereo unspecified)	3	1.1	0.8	-7	-14
Cc1ccc(-n2nc3c(c2NC(=O)c2c(-c4ccccc4Cl)noc2C)CSC3)cc1	4	1.1	0.9	-3	-27
O=C(Nc1nnc(C23CC4CC(CC(C4)C2)C3)s1)c1ccco1	.	2*	.	21	91*
CCN(CC)c1ccc(-c2nnc(SCC(=O)Nc3ccccc3C#N)n2-c2ccccc2)cc1	.	1.2	.	.	.
O=C(Nc1ccc2c(c1)OCO2)c1cc(C2CC2)on1	-4	1	0.9	49	60*
Cc1ccc(-c2cc(C(=O)NCc3cccs3)no2)cc1	4	1.3	0.9	60*	59*
Cc1ccc(NC(=O)NCCN2C(=O)C3C4C=CC(C4)C3C2=O)cc1 (stereo unspecified)	10	1.4	1	98*	74*
CCOC(=O)c1c(C)sc(Sc2ccc(Cl)cc2[N+](=O)[O-])c1OC	.	1.1	.	.	.
SMILES	Ec RNAP inh	MT1-MMP txn act	TNAP act DEA	SF1 activator	RORA act
Nc1nc2ccccc2n1C(=O)CCc1ccccc1	7	1.9	0.9	67*	45
Cn1c(SCC(=O)N2CCN(c3ccccc3)CC2)nnc1-c1c[nH]c2ccccc12	2	1	1	-18	-8
O=C(OCc1nc2ccccc2s1)c1cccs1	6	1.5	0.9	50*	53*
Cc1cc(C(=O)COc2ncnc3sccc23)c(C)n1C1CC1	2	1.5	0.9	11	34
Cc1cc(C)c(NC(=O)c2ccoc2C)c(C)c1	.	1.2	.	.	.
O=C(Nc1nc2ccccc2n1CCN1CCCCC1)c1ccc(Cl)cc1	.	1.1	.	.	.
CCOc1cccc(-c2nnc3sc(-c4cccs4)nn23)c1	1	1.2	0.9	0	12
CN(c1ccccc1C(=O)O)S(C)(=O)=O	-6	1.2	1	6	-17
Cc1cc(NCCCN2CCOCC2)n2ncc(-c3ccccc3)c2n1	6	1.8	0.9	107*	54*
O=C1C=C(c2ccccc2)OC(=O)C1C(=O)c1ccccc1 (stereo unspecified)	.	1.1	.	.	.
CCC(C)Cn1c(C(C)O)nc2ccccc21 (stereo unspecified)	.	1	.	.	.
COCC(=O)Nc1nnc(C2CCCCC2)s1	0	1.1	0.9	34	52*
COC(=O)c1cc2ccsc2n1CC(=O)N(C)C1CCCCC1	.	1.1	.	.	.
CC(=NC1CCCC1)c1c(C)[nH]n(-c2nc3ccccc3s2)c1=O	6	0.8	0.9	71*	8
Cc1ccccc1Nc1nn2c(=O)c3ccccc3nc2s1	5	1.4	0.8	73*	43
COc1cccc(C(=O)Nc2cccc(SC)c2)c1	6	1.1	0.8	81*	51*

Bioassay records: PubChem, several laboratories
